Test results from ChEMBL document CHEMBL3792302, “N-Phenyl indole derivatives as AT1 antagonists with anti-hypertension activities: Design, synthesis and biological evaluation” (Eur J Med Chem, 2016).
Calls of active or inactive are those of the source. No cut-off for these calls is given here.

How the values were obtained:
[1] = (§1) Displacement of [125I]-Sar1,Ile8-angiotensin 2 from AT1 receptor in Sprague-Dawley rat vascular smooth muscle cells after 150 mins by gamma counting analysis
Method in brief: (§2)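 Competition radioligand binding to the AT1 receptor was run on vascular smooth muscle cells with [125I]-AII as the labelled ligand. Affinity is reported as IC50 and Ki, given as ± SEM.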

[2] = species: Rattus norvegicus; assay: as §1; method in brief: as §2
[3] = system: Rattus norvegicus; assay: Antihypertensive activity in SHR rat assessed as reduction in mean blood pressure at 5 mg/kg, po measured upto 24 hrs post dosing; assay type: functional, organism-based
Method in brief: (§3)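 Spontaneously hypertensive rats received test agents orally at 5 or 10 mg/kg, with losartan and telmisartan at 10 mg/kg as references. Mean blood pressure was tracked for over 24 h after dosing and compared with a negative control group. Significance versus control was set at p<0.05 and p<0.01.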

[4] = system: Rattus norvegicus; assay: Antihypertensive activity in SHR rat assessed as reduction in mean blood pressure at 10 mg/kg, po measured upto 24 hrs post dosing; assay type: functional; method in brief: as §3
[5] = system: Rattus norvegicus; assay: Antihypertensive activity in po dosed SHR rat assessed as reduction in mean blood pressure measured upto 24 hrs post dosing; assay type: functional, organism-based
Method in brief: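 In spontaneously hypertensive rats, test compounds were given orally at 5 and 10 mg/kg, with losartan and telmisartan references at 10 mg/kg. Mean blood pressure was followed over time to beyond 24 h post-dose and compared with a negative control group. Significance was set at p<0.05 and p<0.01.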

[6] = system: Rattus norvegicus; assay: Antihypertensive activity in SHR rat assessed as reduction in mean blood pressure at 10 mg/kg, po measured after 6 hrs post dosing; assay type: functional; method in brief: as §3
[7] = Acute toxicity in ICR mouse assessed as mortality at 307.20 mg/kg, ig administered daily for 2 weeks measured during compound dosing; assay type: organism-based; conditions: in vivo, po, 307.2 mg/kg
Method in brief: (§4)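 Mice were given single-compound dose groups of 307.20, 384.00, 480.00, 600.00, 750.00 and 937 mg/kg. Body weight of survivors was checked after 2 weeks. Mortality (%) was scored per dose group, and LD50 with 95% confidence interval was derived from log(dose) versus mortality.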

[8] = Acute toxicity in ICR mouse assessed as mortality at 384 mg/kg, ig administered daily for 2 weeks measured during compound dosing; assay type: organism-based; conditions: in vivo, po; method in brief: as §4
[9] = Acute toxicity in ICR mouse assessed as mortality at 480 mg/kg, ig administered daily for 2 weeks measured during compound dosing; assay type: organism-based; conditions: in vivo, po; method in brief: as §4
[10] = Acute toxicity in ICR mouse assessed as mortality at 600 mg/kg, ig administered daily for 2 weeks measured during compound dosing; assay type: organism-based; conditions: in vivo, po; method in brief: as §4
[11] = Acute toxicity in ICR mouse assessed as mortality at 750 mg/kg, ig administered daily for 2 weeks measured during compound dosing; assay type: organism-based; conditions: in vivo, po; method in brief: as §4
[12] = Acute toxicity in ICR mouse assessed as mortality at 937 mg/kg, ig administered daily for 2 weeks measured during compound dosing; assay type: organism-based; conditions: in vivo, po; method in brief: as §4
[13] = Acute toxicity in intragastrically dosed ICR mouse assessed as mortality administered daily for 2 weeks measured during compound dosing; assay type: organism-based; conditions: in vivo, po; method in brief: as §4
[14] = system: Mus musculus; assay: Acute toxicity in ICR mouse assessed as skin changes at 307.20 mg/kg, ig administered daily for 2 weeks measured during compound dosing; assay type: organism-based; conditions: in vivo, po, 307.2 mg/kg, 336 h; method in brief: as §4
[15] = system: Mus musculus; assay: Acute toxicity in ICR mouse assessed as skin changes at 384 mg/kg, ig administered daily for 2 weeks measured during compound dosing; assay type: organism-based; conditions: in vivo, po, 336 h; method in brief: as §4
[16] = system: Mus musculus; assay: Acute toxicity in ICR mouse assessed as mobility at 307.20 mg/kg, ig administered daily for 2 weeks measured during compound dosing; assay type: organism-based; conditions: in vivo, po, 307.2 mg/kg, 336 h; method in brief: as §4
[17] = system: Mus musculus; assay: Acute toxicity in ICR mouse assessed as mobility at 384 mg/kg, ig administered daily for 2 weeks measured during compound dosing; assay type: organism-based; conditions: in vivo, po, 336 h; method in brief: as §4
[18] = system: Mus musculus; assay: Acute toxicity in ICR mouse assessed as aggressiveness at 307.20 mg/kg, ig administered daily for 2 weeks measured during compound dosing; assay type: organism-based; conditions: in vivo, po, 307.2 mg/kg, 336 h; method in brief: as §4
[19] = system: Mus musculus; assay: Acute toxicity in ICR mouse assessed as aggressiveness at 384 mg/kg, ig administered daily for 2 weeks measured during compound dosing; assay type: organism-based; conditions: in vivo, po, 336 h; method in brief: as §4
[20] = system: Mus musculus; assay: Acute toxicity in ICR mouse assessed as respiratory movements at 307.20 mg/kg, ig administered daily for 2 weeks measured during compound dosing; assay type: organism-based; conditions: in vivo, po, 307.2 mg/kg, 336 h; method in brief: as §4
[21] = system: Mus musculus; assay: Acute toxicity in ICR mouse assessed as respiratory movements at 384 mg/kg, ig administered daily for 2 weeks measured during compound dosing; assay type: organism-based; conditions: in vivo, po, 336 h; method in brief: as §4
[22] = system: Mus musculus; assay: Acute toxicity in ICR mouse assessed as change in body weight at 307.20 to 937 mg/kg, ig administered daily for 2 weeks during compound dosing; assay type: organism-based; conditions: in vivo, po, 336 h; method in brief: as §4
[23] = system: Mus musculus; assay: Acute toxicity in ICR mouse assessed as obvious untoward reaction at 307.20 to 937, ig administered daily for 2 weeks during compound dosing; assay type: organism-based; conditions: in vivo, po, 336 h; method in brief: as §4
[24] = system: Mus musculus; assay: Acute toxicity in ICR mouse assessed as pathological changes in organs and tissues at 307.20 to 937, ig administered daily for 2 weeks measured on fifteenth day; assay type: organism-based; conditions: in vivo, po, 336 h
[25] = system: Mus musculus; assay: Acute toxicity in ICR mouse assessed as hyperthyroidism at 480 to 937 mg/kg, ig administered daily for 2 weeks measured after 6 hrs post last dose; conditions: in vivo, po

CCCCc1nc2c(C)cc(-c3nc4ccccc4n3C)cc2n1Cc1cccc2c1ccn2-c1ccccc1C(=O)O
IC50 [1]: 2.61 nM | Ki [1]: 1.63 nM | Activity [2]: Dose-dependent effect | Activity [3]: inactive | Activity [4]: inactive

CCCCCc1nc2c(C)cc(-c3nc4ccccc4n3C)cc2n1Cc1ccc2c(ccn2-c2ccccc2C(=O)O)c1
IC50 [1]: 0.92 nM | Ki [1]: 0.67 nM | Activity [2]: Dose-dependent effect | Activity [4]: 53 mmHg

CCCCc1nc(Cl)c(CO)n1Cc1ccc(-c2ccccc2-c2nnn[nH]2)cc1 [LOSARTAN]
IC50 [1]: 20.1 nM | Ki [1]: 13.1 nM | Activity [2]: Dose-dependent effect | Activity [4]: 43 mmHg

Cc1cc(-c2nc3ccccc3n2C)cc2c1nc(C)n2Cc1cccc2c1ccn2-c1ccccc1C(=O)O
IC50 [1]: 7.46 nM | Ki [1]: 4.66 nM | Activity [2]: Dose-dependent effect | Activity [3]: inactive | Activity [4]: inactive

CCCc1nc2c(C)cc(-c3ccccn3)cc2n1Cc1cccc2c1ccn2-c1ccccc1C(=O)O
IC50 [1]: 4.7 nM | Ki [1]: 3.4 nM | Activity [2]: Dose-dependent effect | Activity [3]: Active | Activity [4]: Active

CCCc1nc2c(C)cc(-c3nc4ccccc4n3C)cc2n1Cc1ccc2c(ccn2-c2ccccc2C(=O)O)c1
IC50 [1]: 3.76 nM | Ki [1]: 2.35 nM | Activity [2]: Dose-dependent effect | Activity [3]: Active | Activity [4]: Active

CCCc1nc2c(C)cc(-c3nc4ccccc4n3C)cc2n1Cc1cccc2c1ccn2-c1ccccc1-c1nnn[nH]1
IC50 [1]: 3.39 nM | Ki [1]: 2.12 nM | Activity [2]: Dose-dependent effect | Activity [3]: Active | Activity [4]: Active

CCCc1nc2c(C)cc(-c3nc4ccccc4n3C)cc2n1Cc1cccc2c1ccn2-c1ccccc1C(=O)O
IC50 [1]: 0.36 nM | Ki [1]: 0.23 nM | Activity [2]: Dose-dependent effect | Activity [3]: Active | Activity [4]: Active | Activity [5]: Dose-dependent effect | Activity [6]: 64 mmHg | mortality at 336 h [7]: 0% | mortality at 336 h [8]: 10% | mortality at 336 h [9]: 50% | mortality at 336 h [10]: 60% | mortality at 336 h [11]: 90% | mortality at 336 h [12]: 100% | LD50 at 336 h [13]: 526 mg/kg | Activity [14]: Non-toxic | Activity [15]: Non-toxic | Activity [16]: Non-toxic | Activity [17]: Non-toxic | Activity [18]: Non-toxic | Activity [19]: Non-toxic | Activity [20]: Non-toxic | Activity [21]: Non-toxic | Activity [22]: Non-toxic | Activity [23]: Non-toxic | Activity [24]: Non-toxic | Activity [25]: Toxic

CCCCc1nc2c(C)cc(-c3ccccn3)cc2n1Cc1cccc2c1ccn2-c1ccccc1C(=O)O
IC50 [1]: 5.63 nM | Ki [1]: 4.08 nM | Activity [2]: Dose-dependent effect | Activity [3]: Active | Activity [4]: Active

CCc1nc2c(C)cc(-c3ccccn3)cc2n1Cc1ccc2c(ccn2-c2ccccc2C(=O)O)c1
IC50 [1]: 1.17 nM | Ki [1]: 0.84 nM | Activity [2]: Dose-dependent effect | Activity [4]: 42 mmHg

CCc1nc2c(C)cc(-c3nc4ccccc4n3C)cc2n1Cc1ccc2c(ccn2-c2ccccc2C(=O)O)c1
IC50 [1]: 13.1 nM | Ki [1]: 8.16 nM | Activity [2]: Dose-dependent effect | Activity [3]: inactive | Activity [4]: inactive

CCc1nc2c(C)cc(-c3nc4ccccc4n3C)cc2n1Cc1cccc2c1ccn2-c1ccccc1C(=O)O
IC50 [1]: 1.83 nM | Ki [1]: 1.14 nM | Activity [2]: Dose-dependent effect | Activity [3]: Active | Activity [4]: Active

CCCc1nc2c(C)cc(-c3ccccn3)cc2n1Cc1ccc2c(ccn2-c2ccccc2C(=O)O)c1
IC50 [1]: 3.27 nM | Ki [1]: 2.37 nM | Activity [2]: Dose-dependent effect | Activity [4]: 43 mmHg

CCCCc1nc2c(C)cc(-c3nc4ccccc4n3C)cc2n1Cc1ccc2c(ccn2-c2ccccc2C(=O)O)c1
IC50 [1]: 2.23 nM | Ki [1]: 1.39 nM | Activity [2]: Dose-dependent effect | Activity [3]: Active | Activity [4]: Active

Cc1cc(-c2nc3ccccc3n2C)cc2c1nc(C)n2Cc1ccc2c(ccn2-c2ccccc2C(=O)O)c1
IC50 [1]: 8.25 nM | Ki [1]: 5.13 nM | Activity [2]: Dose-dependent effect | Activity [4]: 44 mmHg

CCCCCc1nc2c(C)cc(-c3nc4ccccc4n3C)cc2n1Cc1cccc2c1ccn2-c1ccccc1C(=O)O
IC50 [1]: 11.3 nM | Ki [1]: 7.06 nM | Activity [2]: Dose-dependent effect | Activity [3]: inactive | Activity [4]: inactive

CCCCc1nc2c(C)cc(-c3ccccn3)cc2n1Cc1ccc2c(ccn2-c2ccccc2C(=O)O)c1
IC50 [1]: 5.61 nM | Ki [1]: 4.06 nM | Activity [2]: Dose-dependent effect | Activity [3]: inactive | Activity [4]: inactive

CCCc1nc2c(C)cc(-c3nc4ccccc4n3C)cc2n1Cc1ccc(-c2ccccc2C(=O)O)cc1 [TELMISARTAN]
IC50 [1]: 3.8 nM | Ki [1]: 2.75 nM | Activity [2]: Dose-dependent effect | Activity [4]: Active

CCc1nc2c(C)cc(-c3ccccn3)cc2n1Cc1cccc2c1ccn2-c1ccccc1C(=O)O
IC50 [1]: 3.55 nM | Ki [1]: 2.57 nM | Activity [2]: Dose-dependent effect | Activity [3]: Active | Activity [4]: Active
